Experimental data: ChEMBL document CHEMBL3593164, “Rational Design and Synthesis of Thioridazine Analogues as Enhancers of the Antituberculosis Therapy” (J Med Chem, 2015)

Experiments:
[1] = tested on: Mycobacterium tuberculosis; experiment: Inhibition of multidrug resistance efflux pump in Mycobacterium tuberculosis H37Rv assessed as reduction in rifampin MIC at 4 ug/ml after 7 days by two-dimensional broth microdilution checkerboard assay
Summary of the method: (§1)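 M. tuberculosis H37Rv two-dimensional broth microdilution checkerboard. MICs of INH, RIF, AMK, OFX or EtBr were determined without and with graded sub-inhibitory compound concentrations, starting at ½ MIC. Where MIC was undeterminable, the highest concentration still permitting growth was taken as ½ MIC. FIC = MIC of antibacterial in combination / MIC alone. FIC ≤0.25 was scored as synergism and ≥2 as antagonism.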

[2] = tested on: Mycobacterium tuberculosis; experiment: Inhibition of multidrug resistance efflux pump in Mycobacterium tuberculosis H37Rv assessed as rifampin MIC at 1.88 ug/ml after 7 days by two-dimensional broth microdilution checkerboard assay; settings: 168 h
Summary of the method: (§2)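 M. tuberculosis H37Rv ATCC27294. MICs of INH, RIF, AMK, OFX and EtBr were determined alone and with sub-inhibitory concentrations of test compound by two-dimensional broth microdilution checkerboard. Where a compound's MIC was not determinable, the highest concentration still allowing growth was taken as ½ MIC. FIC = MIC in combination / MIC alone. FIC ≤0.25 was scored as synergism and ≥2 as antagonism.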

[3] = tested on: Mycobacterium tuberculosis; experiment: Inhibition of multidrug resistance efflux pump in Mycobacterium tuberculosis H37Rv assessed as rifampin MIC at 0.94 ug/ml after 7 days by two-dimensional broth microdilution checkerboard assay; settings: 168 h; summary of the method: as §2
[4] = tested on: Mycobacterium tuberculosis; experiment: Inhibition of multidrug resistance efflux pump in Mycobacterium tuberculosis H37Rv assessed as rifampin MIC at 0.47 ug/ml after 7 days by two-dimensional broth microdilution checkerboard assay; settings: 168 h; summary of the method: as §2
[5] = tested on: Mycobacterium tuberculosis; experiment: Inhibition of multidrug resistance efflux pump in Mycobacterium tuberculosis H37Rv assessed as rifampin MIC at 0.23 ug/ml after 7 days by two-dimensional broth microdilution checkerboard assay; settings: 168 h; summary of the method: as §2
[6] = tested on: Mycobacterium tuberculosis; experiment: Inhibition of multidrug resistance efflux pump in Mycobacterium tuberculosis H37Rv assessed as amikacin MIC at 7.5 ug/ml after 7 days by two-dimensional broth microdilution checkerboard assay; settings: 168 h; summary of the method: as §1
[7] = tested on: Mycobacterium tuberculosis; experiment: Inhibition of multidrug resistance efflux pump in Mycobacterium tuberculosis H37Rv assessed as amikacin MIC at 1.88 ug/ml after 7 days by two-dimensional broth microdilution checkerboard assay; settings: 168 h; summary of the method: as §2
[8] = tested on: Mycobacterium tuberculosis; experiment: Inhibition of multidrug resistance efflux pump in Mycobacterium tuberculosis H37Rv assessed as amikacin MIC at 0.94 ug/ml after 7 days by two-dimensional broth microdilution checkerboard assay; settings: 168 h; summary of the method: as §2
[9] = tested on: Mycobacterium tuberculosis; experiment: Inhibition of multidrug resistance efflux pump in Mycobacterium tuberculosis H37Rv assessed as amikacin MIC at 0.23 ug/ml after 7 days by two-dimensional broth microdilution checkerboard assay; settings: 168 h; summary of the method: as §2
[10] = tested on: Mycobacterium tuberculosis; experiment: Inhibition of multidrug resistance efflux pump in Mycobacterium tuberculosis H37Rv assessed as ofloxacin MIC at 1.88 ug/ml after 7 days by two-dimensional broth microdilution checkerboard assay; settings: 168 h; summary of the method: as §2
[11] = tested on: Mycobacterium tuberculosis; experiment: Inhibition of multidrug resistance efflux pump in Mycobacterium tuberculosis H37Rv assessed as ofloxacin MIC at 0.47 ug/ml after 7 days by two-dimensional broth microdilution checkerboard assay; settings: 168 h; summary of the method: as §2
[12] = tested on: Mycobacterium tuberculosis; experiment: Inhibition of multidrug resistance efflux pump in Mycobacterium tuberculosis H37Rv assessed as ofloxacin MIC at 0.23 ug/ml after 7 days by two-dimensional broth microdilution checkerboard assay; settings: 168 h; summary of the method: as §2
[13] = tested on: Mycobacterium tuberculosis; experiment: Inhibition of multidrug resistance efflux pump in Mycobacterium tuberculosis H37Rv assessed as ethidium bromide MIC at 1.88 ug/ml after 7 days by two-dimensional broth microdilution checkerboard assay; settings: 168 h; summary of the method: as §2
[14] = tested on: Mycobacterium tuberculosis; experiment: Inhibition of multidrug resistance efflux pump in Mycobacterium tuberculosis H37Rv assessed as ethidium bromide MIC at 0.47 ug/ml after 7 days by two-dimensional broth microdilution checkerboard assay; settings: 168 h; summary of the method: as §2
[15] = tested on: Mycobacterium tuberculosis; experiment: Inhibition of multidrug resistance efflux pump in Mycobacterium tuberculosis H37Rv assessed as ethidium bromide MIC at 0.23 ug/ml after 7 days by two-dimensional broth microdilution checkerboard assay; settings: 168 h; summary of the method: as §2
[16] = tested on: Mycobacterium tuberculosis; experiment: Inhibition of multidrug resistance efflux pump in Mycobacterium tuberculosis H37Rv assessed as reduction in isoniazid MIC at 7.5 ug/ml after 7 days by two-dimensional broth microdilution checkerboard assay; summary of the method: as §1
[17] = tested on: Mycobacterium tuberculosis; experiment: Inhibition of multidrug resistance efflux pump in Mycobacterium tuberculosis H37Rv assessed as reduction in ofloxacin MIC at 7.5 ug/ml after 7 days by two-dimensional broth microdilution checkerboard assay; summary of the method: as §1
[18] = tested on: Mycobacterium tuberculosis; experiment: Inhibition of multidrug resistance efflux pump in Mycobacterium tuberculosis H37Rv assessed as isoniazid MIC at 7.5 ug/ml after 7 days by two-dimensional broth microdilution checkerboard assay; settings: 168 h; summary of the method: as §1
[19] = tested on: Mycobacterium tuberculosis; experiment: Inhibition of multidrug resistance efflux pump in Mycobacterium tuberculosis H37Rv assessed as isoniazid MIC at 0.94 ug/ml after 7 days by two-dimensional broth microdilution checkerboard assay; settings: 168 h; summary of the method: as §2
[20] = tested on: Mycobacterium tuberculosis; experiment: Inhibition of multidrug resistance efflux pump in Mycobacterium tuberculosis H37Rv assessed as isoniazid MIC at 0.23 ug/ml after 7 days by two-dimensional broth microdilution checkerboard assay; settings: 168 h; summary of the method: as §2
[21] = tested on: Mycobacterium tuberculosis; experiment: Inhibition of multidrug resistance efflux pump in Mycobacterium tuberculosis H37Rv assessed as reduction in isoniazid MIC at 128 ug/ml after 7 days by two-dimensional broth microdilution checkerboard assay
[22] = tested on: Mycobacterium tuberculosis; experiment: Inhibition of multidrug resistance efflux pump in Mycobacterium tuberculosis H37Rv assessed as reduction in ofloxacin MIC at 128 ug/ml after 7 days by two-dimensional broth microdilution checkerboard assay
[23] = tested on: Mycobacterium tuberculosis; experiment: Inhibition of multidrug resistance efflux pump in Mycobacterium tuberculosis H37Rv assessed as amikacin MIC at 2 ug/ml after 7 days by two-dimensional broth microdilution checkerboard assay; settings: 168 h
[24] = tested on: Mycobacterium tuberculosis; experiment: Inhibition of multidrug resistance efflux pump in Mycobacterium tuberculosis H37Rv assessed as ofloxacin MIC at 2 ug/ml after 7 days by two-dimensional broth microdilution checkerboard assay; settings: 168 h
[25] = tested on: Mycobacterium tuberculosis; experiment: Inhibition of multidrug resistance efflux pump in Mycobacterium tuberculosis H37Rv assessed as ofloxacin MIC at 1 ug/ml after 7 days by two-dimensional broth microdilution checkerboard assay; settings: 168 h; summary of the method: as §1
[26] = tested on: Mycobacterium tuberculosis; experiment: Inhibition of multidrug resistance efflux pump in Mycobacterium tuberculosis H37Rv assessed as ethidium bromide MIC at 2 ug/ml after 7 days by two-dimensional broth microdilution checkerboard assay; settings: 168 h
[27] = tested on: Mycobacterium tuberculosis; experiment: Inhibition of multidrug resistance efflux pump in Mycobacterium tuberculosis H37Rv assessed as ethidium bromide MIC at 1 ug/ml after 7 days by two-dimensional broth microdilution checkerboard assay; settings: 168 h; summary of the method: as §1
[28] = tested on: Mycobacterium tuberculosis; experiment: Inhibition of multidrug resistance efflux pump in Mycobacterium tuberculosis H37Rv assessed as reduction in isoniazid MIC at 64 ug/ml after 7 days by two-dimensional broth microdilution checkerboard assay; summary of the method: as §1
[29] = tested on: Mycobacterium tuberculosis; experiment: Inhibition of multidrug resistance efflux pump in Mycobacterium tuberculosis H37Rv assessed as reduction in amikacin MIC at 32 ug/ml after 7 days by two-dimensional broth microdilution checkerboard assay; summary of the method: as §1
[30] = tested on: Mycobacterium tuberculosis; experiment: Inhibition of multidrug resistance efflux pump in Mycobacterium tuberculosis H37Rv assessed as isoniazid MIC at 2 ug/ml after 7 days by two-dimensional broth microdilution checkerboard assay; settings: 168 h
[31] = tested on: Mycobacterium tuberculosis; experiment: Inhibition of multidrug resistance efflux pump in Mycobacterium tuberculosis H37Rv assessed as rifampin MIC at 1 ug/ml after 7 days by two-dimensional broth microdilution checkerboard assay; settings: 168 h; summary of the method: as §1

Compound: COc1ccc(N(CCC2CCCCN2C)C(C)C)cc1OC (racemic)
- fold change (FC) [1]: 4

Compound: CSc1ccc2c(c1)N(CCC1CCCCN1C)c1ccccc1S2 (stereo unspecified) [THIORIDAZINE]
- MIC [2]: 1 µg/mL
- MIC [3]: 1 µg/mL
- MIC [4]: 1 µg/mL
- MIC [5]: 1 µg/mL
- MIC [6]: < 0.0156 µg/mL
- MIC [7]: 1 µg/mL
- MIC [8]: 1 µg/mL
- MIC [9]: 1 µg/mL
- MIC [10]: 1 µg/mL
- MIC [11]: 1 µg/mL
- MIC [12]: 1 µg/mL
- MIC [13]: 6.25 µg/mL
- MIC [14]: 6.25 µg/mL
- MIC [15]: 6.25 µg/mL
- fold change (FC) [16]: >128
- fold change (FC) [17]: >128
- MIC [18]: < 0.00078 µg/mL
- MIC [19]: 0.1 µg/mL
- MIC [20]: 0.1 µg/mL

Compound: CN1CCCCC1CCn1ccc2ccc(Br)cc21 (racemic)
- fold change (FC) [21]: >164
- fold change (FC) [22]: >128

Compound: CN1CCCCC1CCn1c2ccccc2c2ccccc21 (racemic)
- MIC [23]: 1 µg/mL
- MIC [24]: 1 µg/mL
- MIC [25]: 1 µg/mL
- MIC [26]: 12.5 µg/mL
- MIC [27]: 12.5 µg/mL
- fold change (FC) [28]: >128
- fold change (FC) [29]: 4
- MIC [30]: 0.1 µg/mL
- MIC [31]: 1 µg/mL
